Measurements published in publication PMC3204583 (Journal of medicinal chemistry, 2010).

Legend:
[1] = tested on: poly-ubiquitinated proteins in HeLa cervical cancer cells; assay: Immunoblot analysis of poly-ubiquitinated proteins in HeLa cells; type: cell-based, human; conditions: eight hours treatment
Outline: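 HeLa cells were grown in DMEM with 10% FBS, penicillin and streptomycin at 5% CO2, then treated for 8 h with or without test compound at several concentrations. Bortezomib served as the positive control. Poly-ubiquitinated proteins were detected by immunoblot, with β-actin as the loading control.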

HeLa cells = assay: Washout experiment, residual cell viability; type: cell-based, human; conditions: HeLa cells briefly treated
Outline: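 HeLa cells grown in DMEM with 10% FBS, penicillin/streptomycin, 5% CO2. Cells were briefly exposed to the test compound or bortezomib (reversible-inhibitor reference), then washed out; non-washout cultures served as comparison. Viability was read by XTT: seeded at 1,000 cells/well, 4 h with XTT labeling mixture, absorbance at 450 nm. Run in triplicate, mean ± SE.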

[2] = tested on: chymotrypsin-like (CT-like) activity of proteasomes isolated from LCLs; assay: Proteasome chymotrypsin-like activity, fluorogenic substrate Suc-LLVY-AMC; type: biochemical; conditions: 10 µM compound
Outline: (§1)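 Proteasomes came from lymphoblastoid cells lysed by glass-bead vortexing in Tris pH 7.5, MgCl2, DTT, ATP and sucrose buffer. They were semipurified by centrifugation and 100,000g ultracentrifugation. Preparations were pretreated with test compound for 30 min at 37°C, then assayed 45 min at 37°C with Suc-LLVY-AMC (CT-like), Boc-LRR-AMC (T-like) or Ac-YVAD-AMC (PGPH/caspase-like). Reactions were SDS-quenched and read at ex 380/em 440 nm. Results are % inhibition versus untreated; IC50 is the mean of three determinations.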

[3] = tested on: trypsin-like (T-like) activity of proteasomes isolated from LCLs; assay: Proteasome trypsin-like activity, fluorogenic substrate Boc-LRR-AMC; type: biochemical; conditions: 10 µM compound
Outline: as §1

[4] = tested on: peptidylglutamyl peptide hydrolyzing-like (PGPH-like) activity of proteasomes isolated from LCLs; assay: Proteasome PGPH-like activity, fluorogenic substrate Ac-YVAD-AMC; type: biochemical; conditions: for inhibition of PGPH-like activity of 20S proteasome: 10 µM compound; for IC50: read-out: Isolated enzyme IC50(µM) PGPH-like, proteasomes isolated from LCLs, average of three independent determinations
Outline: as §1

Cathepsin D = Cathepsin D (Homo sapiens, UniProt P07339); assay: Residual Cathepsin D activity in HeLa cells; type: cell-based; conditions: concentrations up to 50 µM
Sequence of Cathepsin D (P07339 65-412): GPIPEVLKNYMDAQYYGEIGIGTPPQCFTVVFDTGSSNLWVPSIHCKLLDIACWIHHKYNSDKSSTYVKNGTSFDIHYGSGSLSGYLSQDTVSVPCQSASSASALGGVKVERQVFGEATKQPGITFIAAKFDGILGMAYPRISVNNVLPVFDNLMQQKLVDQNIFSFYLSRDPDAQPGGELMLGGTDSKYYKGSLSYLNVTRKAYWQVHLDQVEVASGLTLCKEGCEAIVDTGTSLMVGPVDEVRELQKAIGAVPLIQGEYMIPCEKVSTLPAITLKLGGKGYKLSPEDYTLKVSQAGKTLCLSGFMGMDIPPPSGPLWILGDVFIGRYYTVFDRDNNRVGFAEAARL

Calpain = assay: Residual Calpain activity in HeLa cells; type: cell-based, human; conditions: concentrations up to 50 µM
[5] = tested on: SiHa cervical cancer cells (HPV16+); assay: XTT cell viability assay, SiHa; type: cell-based, human; conditions: 48 hours
[6] = tested on: ME180 cervical cancer cells (HPV58+); assay: XTT cell viability assay, ME180; type: cell-based, human; conditions: 48 hours
[7] = tested on: primary human Keratinocytes; assay: XTT cell viability assay, primary Keratinocytes; type: cell-based; conditions: 48 hours
[8] = tested on: Ub-FL reporter in HeLa cervical cancer cells; assay: Ubiquitin-Firefly luciferase; type: cell-based, human; conditions: combination of Bortezomib (5nM) and compound 2 (1µM)
Outline: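 HeLa cells were transfected with either the Ub-FL reporter (four ubiquitin G76V copies fused N-terminal to firefly luciferase) or the CMV-FL control. They were replated 24 h later at 1×10^4 cells/well and left 18 h to attach. Cells then received bortezomib 5 nM, test compound 1 µM, or both for 6 h. Lysate luciferase was read as RLU, given as % of control, from three independent experiments with SE.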

[9] = tested on: HeLa cervical cancer cells; assay: Combination with Bortezomib, XTT viability, isobologram / combination index; type: cell-based, human
[10] = tested on: HeLa cervical cancer cells; assay: Cellular morphology by phase contrast microscopy; type: cell-based, human; conditions: combination of Bortezomib (5nM)+compound 2 (1 µM), 48 hours

SMILES | levels of poly-ubiquitinated proteins [1] | cell viability after washout compared to non-washout cultures (HeLa cells) | inhibition of chymotrypsin-like (CT-like) activity of 20S proteasome [2] | inhibition of trypsin-like (T-like) activity of 20S proteasome [3] | inhibition of PGPH-like activity of 20S proteasome [4] | IC50 [4] [µM] | also measured
CC(C)C[C@H](NC(=O)[C@H](Cc1ccccc1)NC(=O)c1cnccn1)B(O)O [Bortezomib, reference compound] | increase | partial recovery in cell viability | – | – | – | – | –
O=C1/C(=C/c2ccc(Cl)c(Cl)c2)CN(C(=O)N[C@@H](Cc2ccccc2)C(=O)O)C/C1=C\c1ccc(Cl)c(Cl)c1 [Compound 2] | – | partial recovery in cell viability | nearly fully abrogated | nearly fully abrogated | nearly fully abrogated | – | inhibitory capacity toward Cathepsin D activity (Cathepsin D): no inhibitory capacity; inhibitory capacity toward Calpain activity (Calpain): no inhibitory capacity; effect on viability of SiHa [5]: dose-dependent drop; effect on viability of ME180 [6]: dose-dependent drop; effect on viability of primary human Keratinocytes [7]: minimal effects; stabilization of the Ub-FL degron compared to single agents alone [8]: significantly enhance the stabilization; Combination Index (CI) ([9]; Bortezomib 3.95 nmol/L / compound 2 2.5 mM/L): 0.6; Combination Index (CI) ([9]; Bortezomib 6.125 nmol/L / compound 2 1.64 mM/L): 0.6; Combination Index (CI) ([9]; Bortezomib 7.5 nmol/L / compound 2 1.06 mM/L): 0.59; interaction of the combination with Bortezomib by isobologram analysis ([9]; checker board dilution series, XTT): highly synergistic; morphological changes compared to single treatment alone [10]: greater apoptotis-associated morphological changes
O=C1/C(=C/c2ccc(Cl)c(Cl)c2)CN(C(=O)N[C@@H](Cc2ccc(O)cc2)C(=O)O)C/C1=C\c1ccc(Cl)c(Cl)c1 [Compound 3] | – | – | partial inhibition | partial inhibition | partial inhibition | > 10 | –
CC(C)C[C@H](NC(=O)N1C/C(=C\c2ccc(Cl)c(Cl)c2)C(=O)/C(=C/c2ccc(Cl)c(Cl)c2)C1)C(=O)O [Compound 4] | – | – | partial inhibition | partial inhibition | partial inhibition | > 10 | –
O=C(O)CC[C@H](NC(=O)N1C/C(=C\c2ccc(Cl)c(Cl)c2)C(=O)/C(=C/c2ccc(Cl)c(Cl)c2)C1)C(=O)O [Compound 5] | no changes | – | – | – | – | – | –
